In article PMC10527948 (European journal of pharmacology, 2023):

How the values were obtained:
primary astrocytes [1] = assay: Cell proliferation by double Ki67/DAPI fluorescence staining; assay type: cell-based, rat; conditions: 24 hours
primary astrocytes [2] = assay: Morphometric analysis of GFAP-immunostained astrocytes; assay type: cell-based, rat; conditions: 24 hours
Summary of the method: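 Astrocytes on PLL-coated coverslips treated with inhibitor for 24 h, then prefixed in 4% PFA and blocked in 5% BSA. Stained with rabbit anti-GFAP (1:500), Alexa-555 secondary, and DAPI. Confocal images analysed in ImageJ for cell area and shape descriptors. Mean ± SE from ≥ 22 cells in 3 random fields, ≥ 2 cultures.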

[3] = target: T1, membrane-bound ecto-5`-nucleotidase/CD73 (Rattus norvegicus, UniProt P21588); assay: Ecto-5`-nucleotidase/CD73 enzyme assay; assay type: biochemical; conditions: for IC50: Dixon linearization, control primary astrocytes, 1.0 mM AMP; for % inhibition at indicated concentration: value in brackets in the Ki column, concentration not given
T1 sequence (P21588 29-576): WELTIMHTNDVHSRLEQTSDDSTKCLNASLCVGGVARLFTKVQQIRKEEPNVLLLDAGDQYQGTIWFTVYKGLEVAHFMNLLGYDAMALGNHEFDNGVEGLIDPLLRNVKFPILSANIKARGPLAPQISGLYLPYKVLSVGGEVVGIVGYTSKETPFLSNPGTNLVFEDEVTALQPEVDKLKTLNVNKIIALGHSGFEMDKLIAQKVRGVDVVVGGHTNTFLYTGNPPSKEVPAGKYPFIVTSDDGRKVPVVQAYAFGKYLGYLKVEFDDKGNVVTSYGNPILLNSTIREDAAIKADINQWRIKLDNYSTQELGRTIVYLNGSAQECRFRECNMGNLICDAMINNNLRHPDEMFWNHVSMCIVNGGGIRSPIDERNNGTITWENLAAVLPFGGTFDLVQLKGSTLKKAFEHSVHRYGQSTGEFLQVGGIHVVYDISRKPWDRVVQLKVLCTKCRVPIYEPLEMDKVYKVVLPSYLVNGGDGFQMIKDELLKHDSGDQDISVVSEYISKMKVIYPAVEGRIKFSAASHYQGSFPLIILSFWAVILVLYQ
Summary of the method: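 Confluent primary cortical astrocytes from 1-day-old male Wistar rat pups, washed in phosphate-free HEPES/bicarbonate saline, pH 7.4. 15 min preincubation with inhibitor (in water, 1×10−9 to 1×10−3 M); 1.0 mM AMP solution added, 30 min at 37°C; stopped with cold perchloric acid. Pi by malachite green at 620 nm, normalised to BCA protein.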

primary astrocytes [4] = assay: Scratch wound migration assay; assay type: cell-based, rat; conditions: 1–100 μM; 8 and 24 hours
[5] = target: T2, CD73 in reactive astrocytes (Rattus norvegicus, UniProt P21588); assay: CD73 enzyme assay in reactive astrocytes stimulated with TNFα or IL-1β; assay type: biochemical
T2 sequence (P21588 29-576): T1 sequence (P21588 29-576)
Summary of the method: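 Rat primary astrocytes exposed to TNF-α or IL-1β for 24 h, then assayed for AMP hydrolysis (Pi release by malachite green, per mg protein per min). Inhibitor tested at a single 50 μM concentration, or as a 1–250 μM series in cells given 0.1 μg/ml IL-1β. The series was fitted to a four-parameter sigmoid.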

primary astrocytes [6] = assay: MTT assay of cell metabolic activity; assay type: cell-based, rat
C3 = assay: qRT-PCR of inflammatory gene expression in cytokine-treated astrocytes; assay type: cell-based, rat; conditions: 100 ng/ml cytokine, 24 hours
Summary of the method: (§1)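 Confluent rat primary astrocytes in 6-well plates treated with 100 ng/ml TNF-α or IL-1β for 24 h. Total RNA extracted with TRIzol, purity checked by OD260/280, then reverse-transcribed. Gene-specific primers used with Gapdh as internal control; quantified by the 2−ΔCt method, n = 3 separate determinations.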

Lcn = assay: as above; assay type: cell-based, rat; conditions: 100 ng/ml cytokine, 24 hours
Summary of the method: as §1

Nt5e = assay: qRT-PCR of gene expression in cytokine-treated astrocytes; assay type: cell-based, rat; conditions: 100 ng/ml cytokine, 24 hours
Summary of the method: as §1

## Nc1ncnc2c1ncn2[C@@H]1O[C@H](COP(=O)(O)CP(=O)(O)O)[C@@H](O)[C@H]1O [APCP, 5’-(α,β-methylene)diphosphate adenosine, reference compound]
Primary astrocytes [1]; indicated concentrations
  effect on proliferation rate (Ki67+/DAPI+): no apparent effect
Primary astrocytes [2]; 100 μM
  Area (μm^2): 3181.9 ± 607.2 μm^2
  Aspect ratio: 2.2 ± 0.2
  Circularity: 0.49 ± 0.03
  Roundness: 0.54 ± 0.07
  Solidity: 0.75 ± 0.04
[3]; Cheng-Prusoff equation, Km for rat CD73 53.0 ± 4.1 μM
  Ki: 0.132 ± 0.089 µM
[3]
  IC50: 2.63 ± 1.76 µM
  % inhibition at indicated concentration: 18.6%

## Cn1c(=O)n([C@@H]2O[C@H](COP(=O)(O)CP(=O)(O)O)[C@@H](O)[C@H]2O)cc/c1=N\OCc1ccc(Cl)cc1 [MRS4598]
Primary astrocytes [4]
  effect on astrocyte migration velocity (wound closure): did not affect migration velocity of astrocytes, except at the highest tested concentration of 100 μM
Primary astrocytes [1]; 50 μM and 100 μM, vs control (~22%), p < 0.05
  effect on proliferation rate (Ki67+/DAPI+): modest but significant decrease
[5]; 50 μM, cells treated with TNFα or IL-1β for 24 hours
  effect on CD73 catalytic activity in reactive astrocytes: decreased the catalytic activity of CD73
[5]; astrocytes stimulated with 0.1 μg/ml IL-1β, 1–250 μM
  IC50: 5 ± 0.26 µM
Primary astrocytes [2]; 10 μM
  Area (μm^2): 3619.4 ± 552.5 μm^2
  Aspect ratio: 2.3 ± 0.2
  Circularity: 0.55 ± 0.06
  Roundness: 0.47 ± 0.04
  Solidity: 0.84 ± 0.04
Primary astrocytes [2]; 100 μM
  Area (μm^2): 1861.8 ± 137.5 ^* μm^2
  Aspect ratio: 2.7 ± 0.2
  Circularity: 0.43 ± 0.03
  Roundness: 0.42 ± 0.04
  Solidity: 0.77 ± 0.02
Primary astrocytes [6]; 1 μM, 24 hours
  effect on formazan formation (MTT): no effect
Primary astrocytes [6]; concentrations above 10 μM, 24 hours, no apparent concentration dependence
  reduction of formazan formation (MTT): 40%
Primary astrocytes [6]; concentrations as low as 1 μM
  cytotoxic effects on primary astrocytes: negligible cytotoxic effects
[3]; 1×10^−3 M inhibitor
  inhibition of CD73 activity at 1×10^−3 M: complete inhibition
[3]
  IC50: 0.11 ± 0.08 µM
  % inhibition at indicated concentration: 53.4%

## IL-1β: proinflammatory cytokine used to induce the reactive astrocyte phenotype
C3
  C3 mRNA abundance (fold-increase in respect to non-stimulated control): 3.13 ± 0.69 fold-increase
Lcn
  Lcn mRNA abundance (fold-increase in respect to non-stimulated control): 24.22 ± 6.21 fold-increase

## TNFα
C3
  C3 mRNA abundance (fold-increase in respect to non-stimulated control): 4.65 ± 2.29 fold-increase
Nt5e
  Nt5e mRNA abundance (fold-increase in respect to non-stimulated control): 2.49 ± 0.33 fold-increase
Lcn
  Lcn mRNA abundance (fold-increase in respect to non-stimulated control): 49.04 ± 3.34 fold-increase
